Measured values published in ChEMBL document CHEMBL1121884, “Piperazinylquinoxalines with central serotoninmimetic activity” (1981).
The source made the active and inactive calls. The rule behind the calls is not given here.

Key:
[1] = target: T1, Serotonin (5-HT) receptor (Rattus norvegicus) (UniProt P35563+P35365+P32305+P31388+Q9JJ16+P28564+P30994+Q62758+P08909+P14842+P30940+P35364+P19327+P28565); assay: (§1) Ability to elicit head twitches in rats (a serotonin mimetic response); format: functional; parameters: concentration or dose not given beside the values
In short: (§2)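 Female Sprague-Dawley rats (150-250 g), compound given ip in 1% methylcellulose vehicle, dose as base weight; quantal scoring of rats showing at least one head twitch during a 2-min observation beginning 30 min after dosing; usually six rats per dose level; vehicle controls run.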

[2] = target: T1, Serotonin (5-HT) receptor (Rattus norvegicus); assay: as §1; format: functional; parameters: concentration or dose not given beside the values; in short: as §2; remark: listed apart in the source
[3] = target: Sodium-dependent serotonin transporter (Rattus norvegicus) (UniProt P31652); assay: (§3) Serotonin neuronal reuptake blocking activity was determined by the antagonism of the head twitch response induced by treatment of rats; format: functional; parameters: concentration or dose not given beside the values
In short: (§4)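 Female Sprague-Dawley rats (150-250 g) dosed ip with compound (1% methylcellulose vehicle, dose as base weight), then p-chloromethamphetamine 6.0 mg/kg ip 1 h later; head twitches observed 30 min after PCMA; scored as rats not twitching; usually six rats per dose; ED50 = dose antagonizing PCMA head twitch in 50% of animals, with 95% confidence limits.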

Rattus norvegicus [4] = assay: Ability to elicit head twitches in rats a response characteristic of a serotonin mimetic action in the central nervous system after 40 mg/kg of ip administration; Animals succumbed; format: functional, organism-based; parameters: dose 40 mg/kg; in short: as §2
[5] = target: Sodium-dependent serotonin transporter (Rattus norvegicus) (UniProt P31652); assay: as §3; format: functional; parameters: concentration or dose not given beside the values; in short: as §4; remark: listed apart in the source
[6] = target: Sodium-dependent serotonin transporter (Rattus norvegicus) (UniProt P31652); assay: Serotonin neuronal reuptake blocking activity was determined by the antagonism of the head twitch response induced in rats; format: functional; parameters: concentration or dose not given beside the values; in short: as §4
Rattus norvegicus [7] = assay: Ability to elicit head twitches in rats a response characteristic of a serotonin mimetic action in the central nervous system was measured after 0.67 mg/kg of ip administration; format: functional; details: route intraperitoneal; in short: as §2
Rattus norvegicus [8] = assay: Ability to elicit head twitches in rats a response characteristic of a serotonin mimetic action in the central nervous system after 6 mg/kg of ip administration; format: functional; details: route intraperitoneal; in short: as §2
Rattus norvegicus [9] = assay: Ability to elicit head twitches in rats a response characteristic of a serotonin mimetic action in the central nervous system was measured after 2 mg/kg of ip administration; format: functional; details: route intraperitoneal; in short: as §2
Rattus norvegicus [10] = assay: Serotonin neuronal reuptake blocking activity was determined by the antagonism of the head twitch response induced in rats with p-chloromethamphetamine (PCMA) after 40 mg/kg of ip administration; Animals succumbed; format: functional, organism-based; parameters: dose 40 mg/kg; in short: as §4
[11] = target: T1, Serotonin (5-HT) receptor (Rattus norvegicus); assay: as §1; format: functional; parameters: concentration or dose not given beside the values; in short: as §2; remark: listed apart in the source
Rattus norvegicus [12] = assay: Serotonin neuronal reuptake blocking activity was determined by the antagonism of the head twitch response induced by treatment of rats with p-chloromethamphetamine (PCMA) after 0.67 mg/kg of ip administration; format: functional; details: route intraperitoneal; in short: as §4
Rattus norvegicus [13] = assay: Serotonin neuronal reuptake blocking activity was determined by the antagonism of the head twitch response induced in rats with p-chloromethamphetamine (PCMA) after 6 mg/kg of ip administration; format: functional; details: route intraperitoneal; in short: as §4
Rattus norvegicus [14] = assay: Serotonin neuronal reuptake blocking activity was determined by the antagonism of the head twitch response induced by treatment of rats with p-chloromethamphetamine (PCMA) after 2 mg/kg of ip administration; format: functional; details: route intraperitoneal; in short: as §4
Rattus norvegicus [15] = assay: Ability to elicit head twitches in rats a response characteristic of a serotonin mimetic action in the central nervous system was measured after 1.0 mg/kg of ip administration; format: functional; details: route intraperitoneal; in short: as §2
Rattus norvegicus [16] = assay: Ability to elicit head twitches in rats a response characteristic of a serotonin mimetic action in the central nervous system was measured after 3 mg/kg of ip administration; format: functional; details: route intraperitoneal; in short: as §2
Rattus norvegicus [17] = assay: Serotonin neuronal reuptake blocking activity was determined by the antagonism of the head twitch response induced in rats with p-chloromethamphetamine (PCMA) after 9 mg/kg of ip administration; format: functional; details: route intraperitoneal; in short: as §4
Rattus norvegicus [18] = assay: Serotonin neuronal reuptake blocking activity was determined by the antagonism of the head twitch response induced by treatment of rats with p-chloromethamphetamine (PCMA) after 1.0 mg/kg of ip administration; format: functional; details: route intraperitoneal; in short: as §4
Rattus norvegicus [19] = assay: Ability to elicit head twitches in rats a response characteristic of a serotonin mimetic action in the central nervous system after 9 mg/kg of ip administration; format: functional; details: route intraperitoneal; in short: as §2
Rattus norvegicus [20] = assay: Serotonin neuronal reuptake blocking activity was determined by the antagonism of the head twitch response induced by treatment of rats with p-chloromethamphetamine (PCMA) after 3 mg/kg of ip administration; format: functional; details: route intraperitoneal; in short: as §4
Rattus norvegicus [21] = assay: Serotonin neuronal reuptake blocking activity was determined by the antagonism of the head twitch response induced by treatment of rats with p-chloromethamphetamine (PCMA) after 1 mg/kg of ip administration; format: functional; details: route intraperitoneal; in short: as §4
Rattus norvegicus [22] = species on record: Rattus norvegicus; assay: ED50 value expresses the inhibition of serotonin reuptake in rat.; format: functional; in short: as §4
Rattus norvegicus [23] = assay: Ability to elicit head twitches in rats a response characteristic of a serotonin mimetic action in the central nervous system was measured after 1 mg/kg of ip administration; format: functional; details: route intraperitoneal; in short: as §2

Sequence of Sodium-dependent serotonin transporter (Rattus norvegicus) (P31652 whole entry): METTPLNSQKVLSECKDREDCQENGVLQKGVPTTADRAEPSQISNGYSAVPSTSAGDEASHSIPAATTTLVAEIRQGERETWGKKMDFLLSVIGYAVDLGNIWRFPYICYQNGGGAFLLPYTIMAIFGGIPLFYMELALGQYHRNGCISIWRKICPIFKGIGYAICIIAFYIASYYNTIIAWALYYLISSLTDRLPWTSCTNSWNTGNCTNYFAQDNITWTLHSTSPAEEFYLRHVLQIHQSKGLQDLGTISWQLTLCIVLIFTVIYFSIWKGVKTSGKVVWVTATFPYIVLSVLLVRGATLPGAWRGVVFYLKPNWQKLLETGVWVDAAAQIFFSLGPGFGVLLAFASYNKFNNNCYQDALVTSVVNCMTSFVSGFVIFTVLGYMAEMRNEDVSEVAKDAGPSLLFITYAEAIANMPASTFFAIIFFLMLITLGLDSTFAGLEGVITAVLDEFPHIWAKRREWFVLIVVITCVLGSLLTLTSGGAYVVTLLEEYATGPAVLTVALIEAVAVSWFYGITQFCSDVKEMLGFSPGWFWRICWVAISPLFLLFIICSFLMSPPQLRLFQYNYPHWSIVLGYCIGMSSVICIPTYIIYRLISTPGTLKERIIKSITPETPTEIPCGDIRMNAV

Structure (SMILES) | Activity [1] | Activity [2] | PCMA antagonism [3] | PCMA antagonism [5] | PCMA antagonism [6] | Activity [11] | other results
Fc1cccc2nc(N3CCNCC3)cnc12 | 6 | 6 |  |  |  |  | 
COc1ccc2nc(N3CCNCC3)cnc2c1 | 1 | 1 | 5 | 3 |  |  | Activity (Rattus norvegicus [4]): Active
Fc1ccc2nc(N3CCNCC3)cnc2c1 |  |  | 2 | 2 | 4 |  | Activity (Rattus norvegicus [7]): 4; Activity (Rattus norvegicus [8]): 5; Activity (Rattus norvegicus [9]): 4
Fc1cccc2ncc(N3CCNCC3)nc12 | 6 | 1 | 1 | 0 |  |  | Activity (Rattus norvegicus [4]): Active; PCMA antagonism (Rattus norvegicus [10]): Active
Oc1ccc2nc(N3CCNCC3)cnc2c1 | 0 | 0 | 0 |  | 2 | 1 | 
CS(=O)(=O)c1ccc2nc(N3CCNCC3)cnc2c1 |  |  |  |  |  |  | PCMA antagonism (Rattus norvegicus [12]): 2; PCMA antagonism (Rattus norvegicus [13]): 0; Activity (Rattus norvegicus [7]): 0; PCMA antagonism (Rattus norvegicus [14]): 0; Activity (Rattus norvegicus [8]): 2; Activity (Rattus norvegicus [9]): 1
CC(=O)N1CCN(c2cnc3cc(Cl)ccc3n2)CC1 | 2 | 2 | 1 | 0 | 0 | 1 | 
Clc1ccc2ncc(N3CCNCC3)nc2c1 |  |  |  |  |  |  | Activity (Rattus norvegicus [15]): 0; Activity (Rattus norvegicus [16]): 1; PCMA antagonism (Rattus norvegicus [17]): 5; PCMA antagonism (Rattus norvegicus [18]): 1; Activity (Rattus norvegicus [19]): 3; PCMA antagonism (Rattus norvegicus [20]): 3
CN1CCN(c2cnc3cc(Cl)ccc3n2)CC1.Cl |  |  |  |  |  |  | Activity (Rattus norvegicus [15]): 0; Activity (Rattus norvegicus [16]): 1; PCMA antagonism (Rattus norvegicus [17]): 4; PCMA antagonism (Rattus norvegicus [21]): 2; Activity (Rattus norvegicus [19]): 1; PCMA antagonism (Rattus norvegicus [20]): 2
COc1cccc2nc(N3CCNCC3)cnc12 | 2 | 1 | 1 | 0 | 2 | 3 | 
c1ccc2nc(N3CCNCC3)cnc2c1 | 12 | 9 | 2 | 2 |  |  | Activity (Rattus norvegicus [4]): Active; PCMA antagonism (Rattus norvegicus [10]): Active
Cl.Clc1ccc2nc(N3CCNCC3)cnc2c1 | 0 | 1 | 6 | 4 | 6 | 2 | ED50 (Rattus norvegicus [22]; Rattus norvegicus): 0.5 mg/kg
O=C(O)C1CN(c2cnc3ccccc3n2)CCN1 (centres undefined) | 1 | 2 | 0 | 0 | 0 | 0 | 
Nc1nc2ccccc2nc1N1CCNCC1 | 3 | 2 | 1 | 1 | 0 | 6 | 
Clc1ccc2nc(N3CCNCC3)c(Sc3ccccc3)nc2c1 | 1 | 1 | 2 | 1 | 1 | 0 | 
CN1CCN(c2nc3ccc(S(N)(=O)=O)cc3nc2Cl)CC1 | 1 | 3 | 2 | 2 | 2 | 4 | 
CN(C)CCCN1c2ccccc2CCc2ccc(Cl)cc21 [CLOMIPRAMINE] |  |  |  |  |  |  | ED50 (Rattus norvegicus [22]): 2 mg/kg
Cl.ON1CCN(c2cnc3ccccc3n2)CC1 |  |  |  |  |  |  | Activity (Rattus norvegicus [16]): 2; Activity (Rattus norvegicus [19]): 4; Activity (Rattus norvegicus [23]): 2
O=[N+]([O-])c1ccc2nc(N3CCNCC3)cnc2c1 | 2 | 4 | 6 | 5 | 5 | 2 | 
Clc1cc2ncc(N3CCNCC3)nc2cc1Cl | 2 | 0 | 4 | 1 | 3 | 1 | 
[O-][n+]1cc(N2CCNCC2)nc2ccccc21 | 6 | 6 |  |  |  |  | 
Oc1nc2ccccc2nc1N1CCNCC1 | 6 | 2 |  |  | 1 | 0 | 
Cc1cccc2nc(N3CCNCC3)cnc12.Cl |  |  |  |  |  |  | Activity (Rattus norvegicus [16]): 4; PCMA antagonism (Rattus norvegicus [17]): 1; PCMA antagonism (Rattus norvegicus [21]): 0; Activity (Rattus norvegicus [19]): 5; Activity (Rattus norvegicus [23]): 0; PCMA antagonism (Rattus norvegicus [20]): 1
Brc1ccc2nc(N3CCNCC3)cnc2c1.Cl |  |  |  |  |  |  | PCMA antagonism (Rattus norvegicus [12]): 2; PCMA antagonism (Rattus norvegicus [13]): 2; Activity (Rattus norvegicus [7]): 0; PCMA antagonism (Rattus norvegicus [14]): 3; Activity (Rattus norvegicus [8]): 2; Activity (Rattus norvegicus [9]): 4
COc1ccc2ncc(N3CCNCC3)nc2c1 |  |  |  |  |  |  | Activity (Rattus norvegicus [7]): 1; Activity (Rattus norvegicus [8]): 6; Activity (Rattus norvegicus [9]): 5
CN(C)CCn1c(=O)c(N2CCNCC2)nc2ccccc21 | 0 | 1 | 0 | 2 | 0 | 1 | 
Cn1c(=O)c(N2CCNCC2)nc2ccccc21 |  |  |  |  |  |  | Activity (Rattus norvegicus [15]): 1; Activity (Rattus norvegicus [16]): 3; PCMA antagonism (Rattus norvegicus [17]): 0; PCMA antagonism (Rattus norvegicus [18]): 1; Activity (Rattus norvegicus [19]): 5; PCMA antagonism (Rattus norvegicus [20]): 2
O=C1CN(c2cnc3ccccc3n2)CCN1 | 0 | 0 |  |  |  | 3 | 
CN1CCN(c2nc3ccccc3nc2O)CC1 | 0 | 0 | 0 | 1 | 0 | 6 | 
